Measured values from ChEMBL document CHEMBL1154279, “Cytotoxic compounds from the stems of Cinnamomum tenuifolium” (J Nat Prod, 2009).
Calls of active or inactive are those of the source. The rule behind the calls is not given here.

What was measured:
DU-145 [1] = test: Cell cycle arrest in human DU145 cells assessed as accumulation of cells at S phase at 10 uM after 24 hrs using propidium iodide stain by flow cytometry; format: functional
Procedure, shortened: (§1)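 DU145 cells treated with 1, 5, 10 or 100 µM for 24 or 72 h; vehicle 1% DMSO in water. Adherent and floating cells pooled, fixed in PBS-MeOH (1:2) at 4 °C for at least 18 h, then stained 30 min at room temperature in the dark with propidium iodide 50 µg/mL plus RNase A 50 µg/mL. Flow cytometry, excitation 488 nm, emission above 580 nm, doublets gated out. Sub-G1 region taken as DNA damage; at least three runs.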

DU-145 [2] = test: Induction of apoptosis in human DU145 cells assessed as PARP activation at 100 uM by ELISA; format: functional, cell-based
DU-145 [3] = test: Cell cycle arrest in human DU145 cells assessed as accumulation of cells at G1 phase at 100 uM after 24 hrs using propidium iodide stain by flow cytometry; format: functional; procedure, shortened: as §1
DU-145 [4] = test: Cell cycle arrest in human DU145 cells assessed as accumulation of cells at sub-G1 phase at 5 uM after 24 hrs using propidium iodide stain by flow cytometry; format: functional; procedure, shortened: as §1
DU-145 [5] = test: Cell cycle arrest in human DU145 cells assessed as accumulation of cells at S phase at 5 uM after 24 hrs using propidium iodide stain by flow cytometry; format: functional; procedure, shortened: as §1
DU-145 [6] = test: Cell cycle arrest in human DU145 cells assessed as accumulation of cells at G2/M phase at 1 uM after 72 hrs using propidium iodide stain by flow cytometry; format: functional; procedure, shortened: as §1
DU-145 [7] = test: Cell cycle arrest in human DU145 cells assessed as accumulation of cells at sub-G1 phase after 24 hrs using propidium iodide stain by flow cytometry; format: functional, cell-based; procedure, shortened: as §1
DU-145 [8] = test: Cell cycle arrest in human DU145 cells assessed as accumulation of cells at sub-G1 phase at 100 uM after 24 hrs using propidium iodide stain by flow cytometry; format: functional; procedure, shortened: as §1
DU-145 [9] = test: Reduction of mitochondrial membrane potential in human DU145 cells using rhodamine 123 staining by spectrophotofluorimeter; format: functional, cell-based
Procedure, shortened: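 DU145 cells incubated 6, 12, 18 or 24 h with or without 10 and 100 µM, then given 10 µM rhodamine 123 in serum-free medium for 15 min at 37 °C. Collected cells read within 15 min by spectrofluorimeter (ex 495, em 520 nm); three experiments.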

DU-145 [10] = test: Induction of apoptosis in human DU145 cells assessed as increase in intracellular ROS level at 10 uM by DCHF-DA assay; format: functional, cell-based
DU-145 [11] = test: Induction of apoptosis in human DU145 cells assessed as change in cellular morphology after 24 hrs by Hoechst 33342 stainig; format: functional, cell-based
Procedure, shortened: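 DU145 cells exposed to 1 and 100 µM for 24 h, vehicle 1% DMSO. Fixed in 3.7% paraformaldehyde, stained with Hoechst 33342 (5 µg/mL) at 37 °C for 1 h and examined by fluorescence microscopy. Cells with reduced nuclear size, chromatin condensation or nuclear fragmentation scored as apoptotic.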

DU-145 [12] = test: Increase in the ratio of cytochrome C concentration from cytosol to mitochondria in human DU145 cells at 100 uM after 24 hrs by ELISA; format: functional, cell-based
Procedure, shortened: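 DU145 cells given 100 µM or DMSO vehicle for 6–24 h at 37 °C. Cytosolic fraction released with digitonin buffer on ice for 5 min; mitochondrial fraction taken by Triton/deoxycholate/SDS lysis and a 10000g spin. Cytochrome c in each fraction measured by ELISA and expressed as a cytosol/mitochondria ratio; three experiments, ANOVA with Dunnett's test.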

DU-145 [13] = test: Cell cycle arrest in human DU145 cells assessed as accumulation of cells at G2/M phase at 5 uM after 72 hrs using propidium iodide stain by flow cytometry; format: functional; procedure, shortened: as §1
DU-145 [14] = test: Cell cycle arrest in human DU145 cells assessed as accumulation of cells at G2/M phase at 10 uM after 24 hrs using propidium iodide stain by flow cytometry; format: functional; procedure, shortened: as §1
DU-145 [15] = test: Cytotoxicity against human DU145 cells after 72 hrs by XTT assay; format: functional, cell-based; settings: DU-145, 24 h, in the assay text read “after 24 hrs” for “after 72 hrs”
DU-145 [16] = test: Cell cycle arrest in human DU145 cells assessed as accumulation of cells at sub-G1 phase at 10 uM after 24 hrs using propidium iodide stain by flow cytometry; format: functional; procedure, shortened: as §1
DU-145 [17] = test: Antiproliferative activity in human DU145 cells at 10 uM after 24 hrs by XTT assay in the presence of Ac-DEVD-CMK; format: functional, cell-based
Procedure, shortened: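 DU145 cells pretreated 60 min with 50 µM Ac-DEVD-CMK or 50 µM Ac-LEHD-CMK, then exposed to 10 µM compound for 24 h (vehicle 1% DMSO in water). Proliferation read by XTT: labeling mixture added for 4 h at 37 °C, OD 450 nm (reference 650 nm) versus control wells; mean ± SE of three experiments.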

DU-145 [18] = test: Cell cycle arrest in human DU145 cells assessed as accumulation of cells at S phase at 1 uM after 24 hrs using propidium iodide stain by flow cytometry; format: functional; procedure, shortened: as §1
DU-145 [19] = test: Cell cycle arrest in human DU145 cells assessed as accumulation of cells at sub-G1 phase at 1 uM after 72 hrs using propidium iodide stain by flow cytometry; format: functional; procedure, shortened: as §1
DU-145 [20] = test: Cell cycle arrest in human DU145 cells assessed as accumulation of cells at G2/M phase at 100 uM after 24 hrs using propidium iodide stain by flow cytometry; format: functional; procedure, shortened: as §1
DU-145 [21] = test: Cell cycle arrest in human DU145 cells assessed as accumulation of cells at S phase at 10 uM after 72 hrs using propidium iodide stain by flow cytometry; format: functional; procedure, shortened: as §1
DU-145 [22] = test: Cell cycle arrest in human DU145 cells assessed as accumulation of cells at S phase at 5 uM after 72 hrs using propidium iodide stain by flow cytometry; format: functional; procedure, shortened: as §1
DU-145 [23] = test: Cell cycle arrest in human DU145 cells assessed as accumulation of cells at S phase at 100 uM after 72 hrs using propidium iodide stain by flow cytometry; format: functional; procedure, shortened: as §1
DU-145 [24] = test: Cell cycle arrest in human DU145 cells assessed as accumulation of cells at G1 phase at 10 uM after 72 hrs using propidium iodide stain by flow cytometry; format: functional; procedure, shortened: as §1

CCCCCCCCCCCCCCCCCCCCCCCC/C=C(/C(=O)OC)[C@@H](O)C(C)=O [SECOTENUIFOLIDE A]
Activity (DU-145 [1]): 3.8% | Activity (DU-145 [2]): Active | Activity (DU-145 [3]): 35.57% | Activity (DU-145 [4]): 19.02% | Activity (DU-145 [5]): 4.96% | Activity (DU-145 [6]): 33.68% | Activity (DU-145 [7]): Dose-dependent effect | Activity (DU-145 [8]): 24.88% | Activity (DU-145 [9]): Active | Activity (DU-145 [10]): Active | Activity (DU-145 [11]): Active | Activity (DU-145 [12]): Active | Activity (DU-145 [13]): 31.74% | Activity (DU-145 [14]): 36.57% | EC50 (DU-145 [15]): < 7 µM | IC50 (DU-145 [15]): 5.2 µM | Activity (DU-145 [16]): 19.72% | Activity (DU-145 [17]): inactive | Activity (DU-145 [18]): 3.31% | Activity (DU-145 [19]): 9.75% | Activity (DU-145 [20]): 26.4% | Activity (DU-145 [21]): 3.62% | Activity (DU-145 [22]): 4.05% | Activity (DU-145 [23]): 5.38% | Activity (DU-145 [24]): 48.3%
